Tested on: MS2 coat protein
Assay: apparent Kd, MS2 coat protein; higher = weaker binding; RNA-MaP array; FMN 200 µM where present
How it was run: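 Designs were transcribed by stalled E. coli RNA polymerase on Illumina sequencing-chip clusters. They were titrated with SNAP-549-labelled MS2 coat protein from 0.7 or 1.5 nM, doubling to 3 µM, in 100 mM Tris-HCl pH 7.5, 80 mM KCl, 4 mM MgCl2, BSA, DTT, yeast tRNA and Tween-20, without and then with constant ligand. The apparent Kd is the median of filtered per-cluster fits after normalisation of green signal to red-channel RNA signal and control-cluster median Fmax.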

[1] = designed as: OFF switch for flavin mononucleotide, no ligand
[2] = ligand present: flavin mononucleotide, designed as: OFF switch for flavin mononucleotide
[3] = designed as: ON switch for flavin mononucleotide, no ligand
[4] = ligand present: flavin mononucleotide, designed as: ON switch for flavin mononucleotide

Sequence: CGGUCGAUGUAAGGAUAUCGACUGGAAUACAGUCGAGAAGGUACAUGAGGAUCACCCAUGUAAUCCUAAUAAUAAUAACGACCG
- apparent Kd [1]: 11.1 nM
- apparent Kd [2]: 17.4 nM

Sequence: AUAUUCUAGAUAGGAUAUACUGAGGUUGAAUGGGUAGAAGGAUCGUUAGAGUGGACUACAUGAGGAUCACCCAUGUUGUUUAUU
- apparent Kd [3]: 48.3 nM
- apparent Kd [4]: 42.7 nM

Sequence: AAAAUGUGAGGAUAUCAGGUGUGCUAGAGAACUGGUACAUCUGAGAAGGCACAUGAGGAUCACCCAUGUUCUUC
- apparent Kd [1]: 34.6 nM
- apparent Kd [2]: 156 nM

Sequence: AGCUAGUGAGGAUAUACGAACAUGUCAAAAGACGUGAAGGGACAUGAGGAUCACCCAUGUAGAAGGCACUAGCA
- apparent Kd [1]: 41.1 nM
- apparent Kd [2]: 139 nM

Sequence: AGCAUGCUAGGAUAUACGGGACAUUAGGGUUCGUUGUAUGGACAUGAGGAUCACCCAUGUAGAAGGAGCGUGCA
- apparent Kd [1]: 28 nM
- apparent Kd [2]: 99.8 nM

Sequence: GUCAGCUCGUGAGGAUAUACAUGUGCUGGAGACAGCACUAAAGUUUUCACAUGAGGAUCACCCAUGUAGAAGGCACGAGCUGAU
- apparent Kd [1]: 15.4 nM
- apparent Kd [2]: 36 nM

Sequence: GCUACUUAUUUUAAUUAUGAUUUACUAGAAGGUAGAUACAUGAGGAUCACCCAUGUUUAGAGUUCUAAGGAUAUAGUUUUUAGC
- apparent Kd [3]: 8.25 nM
- apparent Kd [4]: 7.24 nM

Sequence: GGCUAGUGAGGAUAUACGUGCACUCCUCAGUCGCCAGUCGGACAUGAGGAUCACCCAUGUAGAAGGUAUCGGCA
- apparent Kd [1]: 27.8 nM
- apparent Kd [2]: 30.2 nM

Sequence: AAUAAGUCAGGAUAUACUAUGUCAGGAGAGAGACUGACUAUGUAGAAGGGACAUGAGGAUCACCCAUGUAAUAA
- apparent Kd [1]: 28.6 nM
- apparent Kd [2]: 35.9 nM

Sequence: UUGUUGUAUGUAGGAUAUGCAUAUUAUUAUUAUGCAGAAGGACAUGAGGAUCACCCAUGUAUAUUAUUAUUAUAUAUUAUAUAU
- apparent Kd [1]: 30 nM
- apparent Kd [2]: 49.3 nM

Sequence: UAUGUUGUUGUGAGGAUAUACUUAGUUUGACCGUAGUAGAAGGCACAUGAGGAUCACCCAUGUAGAUGCUUGGU
- apparent Kd [1]: 5.75 nM
- apparent Kd [2]: 10.8 nM

Sequence: GCUAUAGAUGUAGGAUAUCAUAUAGAAGCUAUGUGAGAAGGACAUGAGGAUCACCCAUGUCAAUGGAUGGAGCGAAGUUAUGGC
- apparent Kd [1]: 43.4 nM
- apparent Kd [2]: 57.7 nM

Sequence: UUGUGGGAGCAGGAUAUCUUAUUUUUUUUUUGUGGAGAAGGGCUGACAUGAGGAUCACCCAUGUGGUCCUAGAU
- apparent Kd [1]: 28.2 nM
- apparent Kd [2]: 27.9 nM

Sequence: AAUCUGUGAGGAUAUGGUGAGUAGUGCCUGAGCGCUGCUCACCAGAAGGCACAUGAGGAUCACCCAUGUAUGAC
- apparent Kd [1]: 34.2 nM
- apparent Kd [2]: 153 nM

Sequence: ACCGAAUGAACAUGAGGAUCACCCAUGUACCCGAAAGGGAAUGAGGAUAUCGAUAGCAAAGCUAUCGAGAAGGCAUGGGUCGGU
- apparent Kd [3]: 573 nM
- apparent Kd [4]: 169 nM

Sequence: GCCCGGCAUACAUGAGGAUCACCCAUGUCAGAAAGGGUAAUCAGAAGGUACUAUUAGAGAAAGAGUAAGGAUAUGAAGCCGGGC
- apparent Kd [3]: 599 nM
- apparent Kd [4]: 134 nM

Sequence: UGUAUUAAUGGAGGAUAUCGAUAUCAAACAUGAGGAUCACCCAUGUUGAGGAUCACCCAUGUCCACGAGAAGGCUGGCGUACGU
- apparent Kd [3]: 16.6 nM
- apparent Kd [4]: 18.1 nM

Sequence: AGUAGGCAGUGAGGAUAUGUACUUGUAACGGUACAUGAGGAUCACCCAUGUGGUGGGAGUGGAGGACAGAAGGCACCGUUUGGG
- apparent Kd [3]: 114 nM
- apparent Kd [4]: 66.6 nM

Sequence: UUAUUAGCAGGAUAUAUCCGGGAUAACAUGAGGAUCACCCAUGUGACCGCUUGAUAUCCUAUAGAAGGGCUUUAUU
- apparent Kd [1]: 19.9 nM
- apparent Kd [2]: 31.4 nM

Sequence: CGGCUCUCAGGAUAUACCUCGGGUGGCCAACUGUUUCGUUUACAUGAGGAUCACCCAUGUAGAAGGGAGGGCAA
- apparent Kd [1]: 49.7 nM
- apparent Kd [2]: 27 nM

Sequence: GAGGAGCAAGGAUAUACGAGGAUAUGGUAGUUUGUAGAGUGACAUGAGGAUCACCCAUGUAGAAGGUGCGAGGG
- apparent Kd [1]: 64.2 nM
- apparent Kd [2]: 52.9 nM

Sequence: AAAGACAUGAGGAUCACCCAUGUCGGUAUAACUUAAGCGUCACAGGAUAUGUUACGAAAUUAUGGACAGAAGGGUGAGCUGUGG
- apparent Kd [3]: 23.8 nM
- apparent Kd [4]: 9.02 nM

Sequence: GUCAGCUCGUGAGGAUAUACAACACUGCUGCGGCAGUGUAUUAAGAUCACAUGAGGAUCACCCAUGUAGAAGGCACGAGCUGAU
- apparent Kd [1]: 13.7 nM
- apparent Kd [2]: 262 nM

Sequence: CUGUGACGGUGCGCAAGUGGACGGAGAAGGGUCACAUGAGGAUCACCCAUGUGGGCCUGCUAUUGACAGGAUAUCCGUUCGUAC
- apparent Kd [1]: 5.94 nM
- apparent Kd [2]: 6.46 nM

Sequence: AUUUAAAUGUCAGGAUAUGUUAGUUUAUACAUAGUAGAAGGGAUAAUUAUACUCAUGUACAUGAGGAUCACCCAUGUUAAAUAA
- apparent Kd [3]: 206 nM
- apparent Kd [4]: 107 nM

Sequence: GGUUGUCAUAGUCAUCCUUUACGUACAUGAGGAUCACCCAUGUAGGAUAUGCUACUCAAAGAGUAGCAGAAGGGCGUGUGUCUU
- apparent Kd [1]: 23.1 nM
- apparent Kd [2]: 25.5 nM

Sequence: UAAACACCCUCAUGUACCUGAGGACAUGAGGAUCACCCAUGUGAGGAUAUAGCCAUUAAAUCUAACUAGAAGGUAUAGGAAAUC
- apparent Kd [1]: 772 nM
- apparent Kd [2]: 612 nM

Sequence: UGUCGAAGCAGAGGAUAUUACAUGAGGAUCACCCAUGUAUGAACCAAUAGCUGGAAACAGCAAUGUAAGAAGGCUGCUCCGACA
- apparent Kd [1]: 11.8 nM
- apparent Kd [2]: 138 nM

Sequence: AACAUGGUACAGAAGGGCUAUUUAUUUAAUUAUUAUUUAGAACAGCAUAGCAGGAUAUGUUUAACAUGAGGAUCACCCAUGUAC
- apparent Kd [3]: 71.3 nM
- apparent Kd [4]: 14.7 nM

Sequence: AGCUACGUUUCGUAGCAGUGUCAUCGAGAAGGCCUCAUAACAUGAGGAUCACCCAUGUUAGCAUGGGAGGAUAUCGAUGAUACA
- apparent Kd [3]: 58.8 nM
- apparent Kd [4]: 24.2 nM

Sequence: UGUAUGGACAGAGGAUAUACAGAUAGGAUCUACUAUCAAACAAUCCUGACAUGAGGAUCACCCAUGUAGAAGGCUGUCCAUACU
- apparent Kd [1]: 23.8 nM
- apparent Kd [2]: 91.4 nM

Sequence: GGCAUAAACGAGGAUAUCGUUACGGAAACGUAACGAGAAGGUGUAACAUGAGGAUCACCCAUGUUCCUCAAGCC
- apparent Kd [1]: 30.5 nM
- apparent Kd [2]: 33 nM

Sequence: AGUAUGUUUGAGAAGGUGAAGUGGAAACAUGAGGAUCACCCAUGUAUUAGGAAGCCUGGUUUUGUCAAGGAUAUCGGGUAUACA
- apparent Kd [3]: 19.8 nM
- apparent Kd [4]: 16.1 nM

Sequence: AAGAUGUUAGGAUAUCGAAGGUUGUGGCAGGCGGGAAUUUGCGAGAAGGAACAUGAGGAUCACCCAUGUGAAAU
- apparent Kd [1]: 22.3 nM
- apparent Kd [2]: 21.8 nM

Sequence: AAGAAGUCAGGAUAUGCUGCUCGUCACUUGCGUGAUGAGUAGCAGAAGGGACAUGAGGAUCACCCAUGUAAAGG
- apparent Kd [1]: 164 nM
- apparent Kd [2]: 356 nM

Sequence: CUUUUGUGAGGAUAUCAGUAGUAAUACAAUAGUAUUACUACUGAGAAGGCACAUGAGGAUCACCCAUGUUCCUU
- apparent Kd [1]: 16 nM
- apparent Kd [2]: 29.5 nM

Sequence: GGAGAACAUGAGGAUCACCCAUGUGGAUGGGCGCUAGGAUAUGCGAGAGGGUGAAGAGAAGCAGAAGGAGUGGAUA
- apparent Kd [3]: 141 nM
- apparent Kd [4]: 142 nM

Sequence: GCGUGGUUCUAGAAGGUGCUAGCGAUAAGCUAGCAAGGAUAUAGACAUGAGGAUCACCCAUGUCUUUGUGAAAUCGACACACGC
- apparent Kd [1]: 5.58 nM
- apparent Kd [2]: 6.39 nM

Sequence: GUGCACAUUCGAGGAUAUCGGAGAGGGAUCCUUCGAGAAGGCGAUUCAUGCUGUGUUAUUCUGGACAUGAGGAUCACCCAUGUG
- apparent Kd [3]: 265 nM
- apparent Kd [4]: 125 nM

Sequence: UAAAUGUGAGGAUAUCAGGUGUGCUAGAAUACUGGUACAUCUGAGAAGGCACAUGAGGAUCACCCAUGUUCCUU
- apparent Kd [1]: 16.4 nM
- apparent Kd [2]: 41 nM

Sequence: AGAUCGAGUGUGAGGAUAUUGACCGGACGACCCAUCGAGAAGGCACAUGAGGAUCACCCAUGUGAUUCGGUUUA
- apparent Kd [1]: 15.2 nM
- apparent Kd [2]: 32.5 nM

Sequence: CAGGUAGCUACAGGAUAUACACAGCUCAGUAAACUGAGCAAAAGAUCUACAUGAGGAUCACCCAUGUAGAAGGGUAGCUGCCUG
- apparent Kd [1]: 17.1 nM
- apparent Kd [2]: 18.2 nM

Sequence: AAGAAGUGAGGAUAUCGAAGACUGUCGAAAAGACAGUCGAACGAGAAGGCACAUGAGGAUCACCCAUGUAAGAA
- apparent Kd [1]: 24.1 nM
- apparent Kd [2]: 34.5 nM

Sequence: CGGAUGUCAGGAUAUCGUGCAUACAACGAAAGUUCUAUGUGCGAGAAGGGACAUGAGGAUCACCCAUGUUACGG
- apparent Kd [1]: 252 nM
- apparent Kd [2]: 588 nM

Sequence: ACAUGACAUGAGGAUCACCCAUGUGAGGAUAUGCGAAAAAAAUUUUUAAAAAAAAUUGGCAGAAGGCACAAAAU
- apparent Kd [1]: 121 nM
- apparent Kd [2]: 139 nM

Sequence: CCGACGUCAGGAUAUCUGAUGUCUAACUUCGGUUAGACAUCAGAGAAGGGACAUGAGGAUCACCCAUGUCGGAG
- apparent Kd [1]: 29 nM
- apparent Kd [2]: 52.8 nM

Sequence: UGCUAGAACCUAGGAUAUCCUAGGUUGGUGGUGCUUGGUGACCGGACAUGAGGAUCACCCAUGUAGGAGAAGGAGGUUGCUAAG
- apparent Kd [1]: 37.8 nM
- apparent Kd [2]: 41.2 nM

Sequence: AAGUUUUUACAAGGAUAUCAUUUGUUUCUAAAUUCAACAUGAGGAUCACCCAUGUAACAAUGGAGUGAGAAGGUGUGUUGGCAA
- apparent Kd [3]: 101 nM
- apparent Kd [4]: 84.6 nM

— the EternaBench riboswitch data
